In ChEMBL document CHEMBL1255315, “The hepatitis C virus replicon presents a higher barrier to resistance to nucleoside analogs than to nonnucleoside polymerase or protease inhibitors” (Antimicrob Agents Chemother, 2008):

Experiments:
[1] = Cytotoxicity against human HuH7 cells; assay type: cell-based, Huh-7
In short: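 Viability of the stable GT 1b Con1 replicon cells was measured by MTT or WST-1 assay to give CC50, the 50% cytotoxic concentration. The number of experiments matched the EC50 determinations, and values are reported as mean ± SD.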

Hepatitis C virus [2] = assay: Antiviral activity against Hepatitis C virus subtype 1b Con1 infected in human HuH7 cells after 3 days by luciferase reporter gene assay; assay type: functional, organism-based, Hepacivirus hominis; conditions: Con1, Huh-7, 72 h
In short: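 Huh7-derived 2209-23 cells stably carrying a GT 1b Con1 subgenomic replicon encoding Renilla luciferase, incubated with compound for 3 days. The EC50 is the concentration that reduces reporter luciferase activity by 50% versus untreated controls. Values are reported as mean ± SD over repeated experiments, with the number of experiments differing by compound.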

Hepatitis C virus [3] = assay: Antiviral activity against HCV infected in human assessed as log reduction in viral load at 4500 […] BID; assay type: functional, Hepacivirus hominis
Hepatitis C virus [4] = assay: Antiviral activity against HCV subtype 1b infected in human HuH7 cells assessed as number of resistant colonies formed at 15 times EC50 after 3 weeks; assay type: functional, Hepacivirus hominis, genotype 1b, Huh-7
In short: (§1)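 Huh7 cells stably carrying a GT 1b subgenomic neoR replicon, seeded at 1 × 10^5 cells/well with 0.5 mg/ml G418, were exposed to one or two inhibitors at multiples of EC50 (from the 3-day Con1 2209-23 luciferase assay). Medium was changed twice weekly, with a 1:4 split at ~95% confluence. After 3 weeks, cells were formaldehyde-fixed and crystal violet-stained, and colonies were counted.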

Hepatitis C virus [5] = assay: Antiviral activity against HCV subtype 1b infected in human HuH7 cells assessed as number of resistant colonies formed at 10 times EC50 after 3 weeks; assay type: functional, Hepacivirus hominis, genotype 1b, Huh-7; in short: as §1
Hepatitis C virus [6] = assay: Antiviral activity against HCV infected in human assessed as log reduction in viral load measured on day 4 postdose; assay type: functional, Hepacivirus hominis
Hepatitis C virus [7] = assay: Antiviral activity against HCV genotype 1 infected in human assessed as log reduction in viral load at 750 mg administered every 8 hrs for 14 days
Hepatitis C virus [8] = assay: Antiviral activity against HCV infected in human assessed as log reduction in viral load at 800 […] SID; assay type: functional, Hepacivirus hominis

Row | EC50 (Hepatitis C virus [2]) | SMILES | CC50 [1] | other results
1 | 0.61 µM | C[C@@]1(F)[C@H](O)[C@@H](CO)O[C@H]1n1ccc(N)nc1=O | > 100 µM | 
2 | 1.23 µM | C[C@@]1(O)[C@H](O)[C@@H](CO)O[C@H]1n1ccc(N)nc1=O | > 100 µM | 
3 | 1.28 µM | [N-]=[N+]=N[C@]1(CO)O[C@@H](n2ccc(N)nc2=O)[C@H](O)[C@@H]1O [4'-AZIDOCYTIDINE] | > 100 µM | 
4 |  | CC(C)C(=O)OC[C@@]1(N=[N+]=[N-])O[C@@H](n2ccc(N)nc2=O)[C@H](OC(=O)C(C)C)[C@@H]1OC(=O)C(C)C [BALAPIRAVIR] |  | FC (Hepatitis C virus [3]): 3.7
5 |  | CC(C)[C@H](N)C(=O)O[C@@H]1[C@@H](CO)O[C@@H](n2ccc(N)nc2=O)[C@]1(C)O [VALOPICITABINE] |  | FC (Hepatitis C virus [8]): 1.2

Row | SMILES | EC50 (Hepatitis C virus [2]) | CC50 [1] | other results
6 | CNC(=O)c1c(-c2ccc(F)cc2)oc2cc(N(CCO)S(C)(=O)=O)c(C3CC3)cc12 [NESBUVIR] | 0.017 µM | > 100 µM | Activity (Hepatitis C virus [4]): 36; Activity (Hepatitis C virus [5]): 60; FC (Hepatitis C virus [6]): 1.4
7 | CCC[C@H](NC(=O)[C@@H]1[C@H]2CCC[C@H]2CN1C(=O)[C@@H](NC(=O)[C@@H](NC(=O)c1cnccn1)C1CCCCC1)C(C)(C)C)C(=O)C(=O)NC1CC1 [TELAPREVIR] | 0.56 µM | 26.7 µM | Activity (Hepatitis C virus [4]): 93; Activity (Hepatitis C virus [7]): > 4 log10IU/ml
